Assay results reported in BindingDB's records for doi:10.1016/j.bmc.2016.09.019 (Florida A&M University, 2016).
pKi: −log10 of the molar value.

Assays:
[1] = biological target: T1, 5-hydroxytryptamine receptor 2C (Homo sapiens, UniProt P28335); assay: Displacement of [3H]-mesulergine from human 5-HT2C receptor by liquid scintillation counting method
T1 sequence (P28335 whole entry): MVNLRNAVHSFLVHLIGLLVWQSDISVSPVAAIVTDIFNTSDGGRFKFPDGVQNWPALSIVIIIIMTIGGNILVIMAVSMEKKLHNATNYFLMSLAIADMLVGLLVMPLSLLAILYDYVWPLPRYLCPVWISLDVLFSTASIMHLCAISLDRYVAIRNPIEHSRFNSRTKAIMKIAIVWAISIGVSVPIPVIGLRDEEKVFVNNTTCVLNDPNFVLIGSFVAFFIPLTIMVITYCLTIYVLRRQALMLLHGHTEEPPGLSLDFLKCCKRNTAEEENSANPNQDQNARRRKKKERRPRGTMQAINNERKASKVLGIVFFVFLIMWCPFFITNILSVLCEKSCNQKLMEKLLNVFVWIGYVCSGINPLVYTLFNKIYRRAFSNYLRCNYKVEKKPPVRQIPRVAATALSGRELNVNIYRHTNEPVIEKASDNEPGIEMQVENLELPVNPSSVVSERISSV
Method in brief: (§1)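 Binding assays run by the NIMH Psychoactive Drug Screening Program (PDSP) using its previously reported methods and radioligands. Affinity is given as Ki.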

Histamine H1 receptor = Histamine H1 receptor (Homo sapiens, UniProt P35367); assay: Displacement of [3H]-pyrilamine from human histamine H1 receptor by liquid scintillation counting method; method in brief: as §1
[2] = biological target: 5-hydroxytryptamine receptor 7 (Homo sapiens, UniProt P34969); assay: Displacement of [3H]-LSD from human 5-HT7 receptor by liquid scintillation counting method
5-hydroxytryptamine receptor 7, sequence (P34969 whole entry): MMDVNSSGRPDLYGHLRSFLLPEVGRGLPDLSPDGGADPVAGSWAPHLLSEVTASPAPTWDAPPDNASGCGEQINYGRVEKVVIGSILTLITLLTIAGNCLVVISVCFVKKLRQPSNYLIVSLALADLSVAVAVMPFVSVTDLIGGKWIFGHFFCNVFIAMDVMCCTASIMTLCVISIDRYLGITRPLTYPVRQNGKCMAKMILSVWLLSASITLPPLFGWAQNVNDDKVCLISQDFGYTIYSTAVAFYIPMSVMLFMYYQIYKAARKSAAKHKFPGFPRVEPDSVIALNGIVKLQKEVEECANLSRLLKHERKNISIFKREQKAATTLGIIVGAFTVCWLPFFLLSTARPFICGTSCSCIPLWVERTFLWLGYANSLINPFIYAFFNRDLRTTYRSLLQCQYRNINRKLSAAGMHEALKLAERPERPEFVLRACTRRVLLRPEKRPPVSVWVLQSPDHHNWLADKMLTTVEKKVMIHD

Histamine H1 receptor, sequence (P35367 whole entry): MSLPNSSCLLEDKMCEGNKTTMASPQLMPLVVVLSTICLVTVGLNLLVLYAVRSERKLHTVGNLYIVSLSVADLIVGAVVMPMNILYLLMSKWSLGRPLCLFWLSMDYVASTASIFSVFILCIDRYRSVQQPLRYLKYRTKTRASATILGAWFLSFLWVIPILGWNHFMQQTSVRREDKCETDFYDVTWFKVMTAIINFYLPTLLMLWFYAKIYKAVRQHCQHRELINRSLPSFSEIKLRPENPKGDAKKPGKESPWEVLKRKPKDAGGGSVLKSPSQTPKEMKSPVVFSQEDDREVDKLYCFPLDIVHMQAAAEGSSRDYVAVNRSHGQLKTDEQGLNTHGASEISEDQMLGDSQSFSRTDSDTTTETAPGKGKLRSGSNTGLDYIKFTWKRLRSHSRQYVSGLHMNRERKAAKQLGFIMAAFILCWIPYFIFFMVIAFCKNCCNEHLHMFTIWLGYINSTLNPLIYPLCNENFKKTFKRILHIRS

pKi [1]: 5.69 | pKi (Histamine H1 receptor): 6.00 | pKi [2]: 6.30
SMILES: Clc1ccc(C(=[C][C][C]N2[C][C]c3ccccc3[C]2)c2ccc(Cl)cc2)cc1
